From publication PMC11959935 (Acta Pharmaceutica Sinica. B, 2025) come the findings set out here.

The test system of test [1] is GL261 glioma allograft. The test can be described thus: PET imaging of orthotopic GL261 glioma allograft mouse models. Type of test: in vivo. A digest of the protocol:
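Mice under isoflurane (1.5%, 0.4 L/min) in a stereotactic frame received mouse GL261 glioma cells (suspension 1 × 10^5 cells/mL) through a drilled hole by Hamilton syringe; controls received PBS. After 10 days, tumours were confirmed by T2-weighted MRI and [18F]FET PET (11.1 MBq), then the radiotracer was given i.v. T/N ratio was lesion SUV over contralateral normal brain.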

Test [2] relates to epileptic focus. The test can be described thus: Pilot clinical PET imaging in a patient with temporal lobe epilepsy. Type of test: in vivo, human.

Turning to `N[C@@H](Cc1ccc(OCC[18F])cc1)C(=O)O` [[^18F]FET, ^18F-fluoro-ethyl-tyrosine], the T/N ratio in test [1] amounted to 1.17 ± 0.02.
As to `CCOC(=O)c1ncn2c1CN(C)C(=O)c1cc([18F])ccc1-2` [[^18F]FMZ], the “SUVmean in epileptic focus” value in test [2] is reported as 0.54 ± 0.28.
